Compound activity deposited in PubChem BioAssay by several laboratories.
Only a selection was taken, and hits are over-represented in it overall.
Dynein transport: dynein cargo transport inhibition. 3617.4 mouse cells, GR-EGFP nuclear translocation imaging; test concentration mostly 20 µM; stimulated with dexamethasone, 1 µM; stronger effect = lower value. AID 1381. z-score, hits read low. actives 0.47% (n = 220,000);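 active means plate z-score of nuclear minus cytoplasmic receptor signal below a set negative limit, without overly bright fluorescence or cell loss, cut at about -3.5 in these data, passing the limit was not always enough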;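 further: z-score of nuclear minus cytoplasmic ring GR-EGFP intensity difference per well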
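Buffer or medium: tet-free, stripped-serum medium; Also added: dexamethasone, 1.0 µM final; Technique: high-content fluorescence imaging after fixation; Times: 48 h induction, 1 h compound, 30 min dex at 37 °C; Read-out: per-cell GR-EGFP intensity, nucleus versus surrounding cytoplasmic ring, well-averaged.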
UPR CHOP act: activators of apoptotic arm of unfolded protein response (CHOP); CHO-CHOP luciferase reporter, UPR activation, luminescence; percent of tunicamycin response over DMSO baseline; activation, % at 10 µM; actives 0.34% (n = 330,000);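 active means at 10 µM dose, activation of 40% or more, normalized to positive control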;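 further: 100% = tunicamycin at 10 µg/mL and 0% = DMSO alone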
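Evaluation: % reporter activation, DMSO baseline versus tunicamycin full activation; System: CHO-CHOP luciferase reporter cell line; Input: 500 cells/well; Incubation: 6 h compound treatment, 37 °C; Measured by: Steady-Glo luciferase luminescence; Dosing: one dose, 10 µM in 0.5% DMSO; Buffer or medium: F12 medium, 10% FBS; Benchmarks: positive tunicamycin 10 µg/mL, negative DMSO alone.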
pCIP destab: lowers stability of the mouse p/CIP coactivator protein | F442A p/CIP-EGFP cells, EGFP fluorescence, 16 h | decrease of EGFP signal, % at 10 µM | actives 0.01% (n = 290,000) | Q05BA5;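 active means EGFP signal decrease of at least 30% at 10 µM or well 3 SD below plate mean, unless failing retest; inactive means the rest, including hits failing retest or dose response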
B2AR ag: human beta-2 adrenergic receptor agonism by FAP | P07550 | Am2.2-beta2AR cells, FAP receptor internalization, flow cytometry | response, % (test concentration not listed) | actives 0.43% (n = 340,000) | AID 504454;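 active means response above a set limit, near 3 SD of response in nonfluorescent compounds, cut at about 42% in these data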
XBP1 UPR activ: activators of adaptive arm of unfolded protein response (XBP1); CHO-XBP1 luciferase reporter, IRE1-XBP1 UPR activation, luminescence; percent of tunicamycin response, DMSO as zero; activation, % at 20 µM; actives 0.33% (n = 330,000); AID 463104;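 active means versus positive control, 20 µM dose yields 30% or more activation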;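 further: 100% = tunicamycin at 10 µg/mL and 0% = DMSO only wells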
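Material: CHO cell line with stable XBP1 luciferase reporter; buffer or medium: F12 medium containing 10% fetal bovine serum; compound: single point, 20 µM final compound, 1% DMSO; incubation: 6 h treatment, 37 °C; measured by: glow luminescence from Steady-Glo reagent; evaluation: activation, % of tunicamycin; control set: tunicamycin high, DMSO low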
CHOP inh: CHOP inhibition in unfolded protein response. CHO-K1 CHOP-promoter luciferase, tunicamycin-induced, 15-18 h. inhibition, % at 10 µM. actives 3.8% (n = 220,000). AID 2732;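 active means compounds that reduced the stress-induced luciferase reporter signal by more than about 70% of percent inhibition, limit read from the data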;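 further: 0% = tunicamycin plus vehicle and 100% = wells without tunicamycin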
* = called active by the depositor; · = no result shown.

SMILES	Dynein transport	UPR CHOP act	pCIP destab	B2AR ag	XBP1 UPR activ	CHOP inh
COC(=O)Cn1c(=NC(=O)c2nc3ccccc3s2)sc2cc(S(C)(=O)=O)ccc21	1.7	2	-14	·	42*	-83
CCn1c(O)c(N=NC(=O)c2ccc(CSc3nncn3C)cc2)c2ccccc21	-0.24	-1	-22	53*	-1	13
Cc1ccc(NC(=S)N/N=C/c2ccc(Cl)c([N+](=O)[O-])c2)cc1	-0.74	0	-1	-5	0	80*
Cc1nn(-c2ccc(F)cc2)c(Cl)c1/C=N/NC(=O)c1cccs1	-0.8	5	-18	-18	3	93*
COC1(OC)N=C(N)C2(C#N)C(c3ccc(F)cc3)C12C#N (stereo unspecified)	-1.6	0	-1	0	-5	-8
Cc1ccc(C(=O)Nc2cccc(NC(=O)CN3CCCCC3)c2)cc1	·	-1	-2	0	1	·
COc1ccc(-c2ccnc3nc(N4CCN(c5ccccc5)CC4)nn23)cc1	0.27	2	-6	-9	4	72*
CC1=C(C(=O)O)N2C(=O)[C@@H](NC(=O)C(N)C3=CCC=CC3)[C@H]2SC1 (stereo partly specified)	·	·	·	·	·	-22
O=C(CCn1cnc2ncccc2c1=O)N1CCN(c2cccc(Cl)c2)CC1	-0.45	-3	-4	2	0	13
Cc1ccc(N=CC2=C(O)CC(c3cccc(Cl)c3)CC2=O)cc1 (stereo unspecified)	0.19	2	0	1	-1	29
CCOC(=O)c1cc2sc(C)cc2n1CC(=O)Nc1cccc(C)c1C	0.88	2	-6	-9	-3	74*
Cc1ccc(NC(=S)N2CCC(NC(=O)c3ccccc3)CC2)cc1	·	2	-23	4	-3	·
CC(=O)c1c(C)nc2ccc([N+](=O)[O-])cc2c1-c1ccccc1	·	1	7	14	0	·
CC(C)CNC(=O)CN1C(=O)NC2(CCc3ccccc32)C1=O (stereo unspecified)	·	2	-16	6	-2	·
Cc1cnc(NC(=O)CN2CCN(c3ccccn3)CC2)s1	-0.14	-2	-74	1	-3	74*
OC(CN(c1ccccc1)c1ccccc1)Cn1cnc2ccccc21 (stereo unspecified)	0.19	0	-16	3	-2	92*
Cc1ccc([N+](=O)[O-])cc1N=Nc1c(C)[nH]n(C(N)=S)c1=O	·	1	-4	3	-4	·
O=C(N/N=C/c1ccc[nH]1)c1cc2ccccc2cc1O	·	5	10	46*	9	·
COc1ccc(S(=O)(=O)N2CCCCC2)cc1NC(=O)CSc1nccn1C	1.2	-2	3	-4	3	19
C=C[C@]12CC[C@H](OC(C)=O)CC1=CCC1C2CC[C@@]2(C)C1CCC21OCCO1 (stereo partly specified)	·	·	·	-2	·	·
Cc1cc(C(=O)N/N=C/c2cc(N=Nc3ccccc3)ccc2O)n[nH]1	1.3	·	0	-3	·	89*
CCOC(=O)c1c(OCC)[nH]c2ccc(O)cc12	0.47	1	3	-6	2	72*
CCC(=O)Nc1ccc(/C(C)=N\NC(=O)c2ccc(C)s2)cc1	-0.79	1	-5	-7	-1	6
C=CCc1cc(C=O)cc(OCC)c1OCc1ccc(Cl)cc1	-0.79	-2	6	14	-5	71*
CC(C)N(C(=O)COC(=O)[C@H](C)NC(N)=O)c1ccccc1	0.75	2	4	1	3	35
SMILES	Dynein transport	UPR CHOP act	pCIP destab	B2AR ag	XBP1 UPR activ	CHOP inh
Cc1ccc([N+](=O)[O-])cc1-c1ccc(/C=N\n2nnnc2N)o1	-0.27	0	-20	3	0	90*
CSc1ccccc1NC(=O)CN(C)C(=O)Cn1c(=O)oc2ccccc21	·	2	·	8	-1	·
Cc1ccc(NC(=O)COC(=O)CCC(=O)c2cccs2)cc1C	0.95	0	-7	0	-2	6
Cc1ccc(-c2cc(-c3ccccc3)c(C#N)c(N)n2)o1	-2.8	2	0	-20	-1	95*
COc1ccc(OC)c(C2NC(=O)c3sc(=S)n(-c4ccccc4)c3N2)c1 (stereo unspecified)	-1.3	-1	-14	0	20	90*
COC(=O)CN1C(=O)COc2ccc(S(=O)(=O)NCc3ccc(Cl)cc3)cc21	·	1	2	13	-3	·
Cc1ccc(CNc2ccc3c(c2)ncn3C(C)(C)C)cc1	0.097	4	7	-1	-1	-43
Cn1c(=O)[nH]c(=O)c2c1nc(N1CCC(Cc3ccccc3)CC1)n2Cc1ccccc1	1.9	0	-21	11	-3	88*
CC(C)(C)NC(=O)C(c1ccco1)N(C(=O)Cn1nnc(-c2ccc(F)cc2)n1)c1ccccc1F (stereo unspecified)	-0.52	1	-4	3	-2	84*
O=C(Cn1c(=O)oc2cc(S(=O)(=O)N3CCc4ccccc43)ccc21)N1CCCCC1	-0.64	2	-11	-1	-7	22
O=C(O)CCSc1nnc(-c2ccc3c(c2)OCO3)o1	-0.06	-4	-16	-1	-2	86*
CCOC(=O)c1c(S(=O)(=O)N2CCN(c3ccc(C(C)=O)cc3)CC2)c(C)n(C)c1C	·	2	1	0	2	·
O=C(Nc1cccc(Cl)c1)Nc1nccs1	-1.5	6	2	-6	6	-22
Cc1ccc(C(Sc2ccccc2)C(Cn2cncn2)C(=O)c2ccccc2)cc1 (stereo unspecified)	-1.5	-1	-5	7	-3	93*
COc1c(Br)cc(Br)cc1/C=N/NC(=O)c1cccnc1	·	1	4	-8	-5	·
COc1ccc(N/C=C2\CCc3ccccc3C2=O)cc1	-0.22	-5	-14	4	-11	83*
Cc1nn(-c2ccccc2)c(Cl)c1C(=O)NC1CCCCC1	-1.3	1	-9	-2	-2	3
CCOC(=O)c1c(C)[nH]c(C)c1S(=O)(=O)NCCc1ccco1	·	2	-6	-1	-3	·
Cc1cc(C)c2nc(NCCCNC(=S)NCCCN(C)C)c(C#N)cc2c1	3.4	3	-6	43*	0	-1
CCCCCn1c(=O)c(-c2nc3ccccc3[nH]2)c(O)c2ccccc21	0.047	0	4	11	-3	86*
COc1ccccc1C(C#N)N1N=C(C)CC1(C)C (stereo unspecified)	-0.91	-1	-4	6	-1	2
